Compound activity deposited in PubChem by several laboratories.
A selection: hits, their analogues and other compounds. The true share with any hit is near 2%.
NR2E3 ag-1: human photoreceptor-specific nuclear receptor agonism. Q9Y5X4. CHO-S Gal4-NCOR/VP16-NR2E3 two-hybrid, luciferase. inhibition of corepressor binding, % at 3.98 µM. 360,000 tested, 0.35% active. AID 602229;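 active = inhibition above the mean of all tested compounds plus 3 SD, cut at about 70% in these data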;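 also: 0% = DMSO with NR2E3 transfected cells and 100% = cells lacking NR2E3 construct; higher means lower luciferase signal from less NR2E3 corepressor binding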
Rev-erbA mod: Rev-erb alpha (human) modulation | P20393 | Rev-erbα–FITC-DNA binding, fluorescence polarization, 90 min | activity, % at 10 µM | 370,000 tested, 0.79% active;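 active = activity above about 14%, limit read from the data; passing the limit was not always enough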;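 also: 0% = DMSO wells with 35 nM protein and 100% = DMSO wells with 750 nM protein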
NR2E3 ag-2: NR2E3 (human) agonism; inhibition of corepressor binding, % at 4.78 µM; 320,000 tested, 0.12% active; GST-NR2E3/biotin-RetCOR TR-FRET, 1536-well; Q9Y5X4; AID 2300;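 active = percent inhibition above the cutoff of mean plus 3 SD of all tested compounds, set per screening campaign, cut at about 20% in these data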;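 also: 0% = DMSO wells and 100% = biotin wells as full block of FRET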
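Assay system: NR2E3–RetCOR corepressor complex. Quantity: 1.35 nM GST-NR2E3. Buffer or medium: pH 7.5 Tris-based buffer. Reagent: biotinylated RetCOR corepressor at 7 nM final. Schedule: 5 h at 4 °C. Detection: TR-FRET, emission read at 617 and 671 nm. Replicates: one well per compound, singlicate testing.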
Neddylation inh: inhibitors of human cullin neddylation | P61081+Q13564 | AID 651699 | TR-FRET cullin neddylation, biochemical | calls only at 25 µM | 360,000 tested, 0.58% active; in the data active = inhibition above about 36%
PG9 binder: binds the HIV-1 gp120 antibody PG9. TR-FRET gp120-PG9 antibody binding. inhibition, % at 6.7 µM. 360,000 tested, 0.43% active; in the data active = inhibition above about 8.5%
NR2E3 agonist cf: confirmation of human NR2E3 nuclear receptor agonists; shares compounds with NR2E3 ag-2; cell-free NR2E3 corepressor release, TR-FRET, 5 h; activation (reported as inhibition), % at 3.98 µM; 360 tested, 39% active; AID 2379; in the data active = activation above about 20%
PPARg-NCOR2 ag: counter-screen for NR2E3 agonists: human PPARgamma-NCOR2 interaction agonists. inhibition, % at 3.98 µM. AID 504787. TR-FRET PPARg-NCOR2 coregulator interaction, biochemical. shares compounds with NR2E3 ag-2. 360 tested, 45% active; in the data active = inhibition above about 20%;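 also: 0% = DMSO vehicle and 100% = wells without protein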
* marks the source's active call; other numbers are inactive results; i = inactive; nt = no result given.

SMILES	NR2E3 ag-1	Rev-erbA mod	NR2E3 ag-2	Neddylation inh	PG9 binder	NR2E3 agonist cf	PPARg-NCOR2 ag
C[N+](C)(C)CCOP(=O)([O-])OP(=O)(O)OC[C@H]1OC(n2ccc(N)nc2=O)[C@H](O)[C@@H]1O (some centres undefined)	nt	2	nt	nt	nt	nt	nt
C=CCNC(=O)CSc1nc2sccc2c(=O)n1-c1ccccc1	9	7	23*	i	-1	-5	-6
CCCCNC(=O)C1(C(=O)c2ccc(OC)cc2)CC(c2ccccn2)=NO1 (centres undefined)	nt	5	nt	nt	nt	nt	nt
C=C1c2cccc(O)c2C(O)=C2C(=O)[C@]3(O)C(O)=C(C(N)=O)C(=O)[C@@H](N(C)C)[C@@H]3[C@@H](O)[C@H]12	-22	-41	31*	i	1	1	1
Cc1[nH]c(=O)[nH]c(=O)c1NC(=O)c1ccccc1[N+](=O)[O-]	-3	1	nt	i	0	nt	nt
Cc1ccccc1NC(=O)c1sc2nc(N3CCOCC3)c3c(c2c1N)CCCC3	-89	3	23*	i	5	-10	3
CCOc1ccc(-n2nc3c(=S)[nH]nc(C)c3c2C)cc1	1	4	26*	i	42*	15	22*
O=C(O)c1ccc(-n2cccc2/C=C2/SC(=O)N(CC(=O)N3CCCC3)C2=O)cc1	-54	-20	21*	i	-2	18	6
COC(=O)[C@]12C[C@H](CC(=O)N3CCC(c4ccccc4)CC3)C(=O)N(Cc3ccccc3)C1=C[C@H](COCc1ccccc1)O[C@@H]2C	nt	4	nt	nt	nt	nt	nt
COC(=O)CCCCC1SCC2NC(=O)NC21O (centres undefined)	-22	nt	76*	i	0	80*	80*
Fc1cccc(Cc2c(-c3ccccc3)nc3c4ccccc4ccn23)c1	-44	3	nt	i	2	nt	nt
C=CCN1C(=O)[C@@H](CC(=O)N2CCN(C(=O)C3CC3)CC2)[C@]2(C(=O)OCC)CCCCC/C=C/12	nt	-4	nt	nt	nt	nt	nt
Cc1ccc(C(=O)C2=C(O)C(=O)N(Cc3ccccc3)C2c2cccnc2)o1 (centres undefined)	-59	0	40*	i	nt	5	12
Cc1ccnc(SCc2cc(=O)c(OC(=O)c3ccc(C#N)cc3)co2)n1	nt	-8	nt	nt	nt	nt	nt
COc1ccccc1CC(=O)Nc1ccc2c(C)cc(=O)oc2c1	-39	6	2	nt	2	nt	nt
CCCCc1ccc(C2C(C#N)=C(N)SC(N)=C2C#N)s1	nt	nt	42*	nt	nt	-1	-2
Cc1ccc(-c2c3c(nc4sc(C(N)=O)c(N)c24)CCCC3)o1	15	8	26*	i	3	-10	2
COc1cccc2c(=S)c(CCC(C)=O)c(C)[nH]c12	-2	1	21*	i	-2	6	-2
Cc1ccc2c(c1)c(C)cc[n+]2Cc1ccccc1	-10	-1	-3	i	0	nt	nt
Nn1c(SCC(=O)N2c3ccccc3Sc3ccc(Cl)cc32)nnc1-c1cc(-c2ccc(F)cc2)n[nH]1	nt	-7	nt	nt	nt	nt	nt
CCCCC1CCC(C(=O)N(CC(C)C)c2c(N)n(Cc3ccccc3)c(=O)[nH]c2=O)CC1 (centres undefined)	nt	-6	2	nt	2	nt	nt
C(=N\NC1=Nc2cccc3cccc1c23)/c1ccccc1	-169	-6	-1	i	-5	nt	nt
COC(=O)CCCC[C@H]1SC[C@H]2NC(=O)N[C@]21O	nt	nt	63*	nt	nt	61*	47*
COc1ccc(NC(=O)CN(C)C(=O)c2cccc(S(=O)(=O)N3CCN(Cc4ccccc4)CC3)c2)cc1	25	nt	5	i	nt	nt	nt
COC(=O)c1c(Cl)c2n3ccccc3c(C)c(-c3ccccc3)c-2c1C(=O)OC	-1	3	61*	i	6	69*	70*
Cc1cc(C)c2c(N)c(C(=O)c3ccc(Cl)cc3Cl)sc2n1	1	-2	4	nt	-2	nt	nt
O=C1C=C(N2CCOCC2)c2ccccc2C1=O	17	-4	33*	i	-10	38*	65*
CN(C)CCN1C(=O)C(O)=C(C(=O)c2cc3ccccc3o2)C1c1ccccn1 (centres undefined)	nt	nt	27*	nt	nt	2	4
